The text below walks through data of ChEMBL document CHEMBL1671686, “Carbapenem-resistant KPC-2-producing Escherichia coli in a Tel Aviv Medical Center, 2005 to 2008” (2010).

≈ marks a conversion by molar mass, not a printed value. A value given as a limit tells only on which side of the number the result lay.

What all share (format): functional
Test [1] deals with Escherichia coli. Briefly: Antimicrobial activity against Escherichia coli isolate 547T expressing beta-lactamase KPC2 and PFGE cluster 4 isolated from blood of patient by agar dilution method. The essentials:
(§1)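 Transformant strains. Plasmids purified from the clinical isolates were electroporated into E. coli DH10B. Transformants were selected on LB agar with 100 μg/ml ampicillin, and colonies were PCR-screened for blaKPC before susceptibility testing.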

Test [2] relates to Escherichia coli. The test can be described thus: Antimicrobial activity against Escherichia coli isolate 386T expressing beta-lactamase KPC2, OXA-9 and PFGE cluster 1 isolated from wound of patient by agar dilution method. The method, boiled down: as §1
Background: Agar dilution tests growth on a series of plates holding different concentrations.

The test system of test [3] is Escherichia coli. The test can be described thus: Antimicrobial activity against Escherichia coli isolate 547 expressing beta-lactamase KPC2, TEM and PFGE cluster 4 isolated from blood of patient by agar dilution method. The method, boiled down: (§2)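 Clinical carbapenem-resistant E. coli isolates collected Feb 2005–Oct 2008. Carbapenem MICs determined by agar dilution following CLSI protocols.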

The test system of test [4] is Escherichia coli. The test can be described thus: Antimicrobial activity against Escherichia coli isolate 386 expressing beta-lactamase KPC2, CTX-M-15, OXA-9, TEM and PFGE cluster 1 isolated from wound of patient by agar dilution method. The method, boiled down:
as §2

Test [5] relates to Escherichia coli. Briefly: Antimicrobial activity against Escherichia coli isolate 1679 expressing beta-lactamase KPC2, SHV-12, TEM and PFGE cluster 6 isolated from peritoneal fluid of patient by agar dilution method. The essentials: (§3)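 Clinical carbapenem-resistant E. coli isolates from the hospital, February 2005 to October 2008. Carbapenem MICs were determined by agar dilution following CLSI protocols.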

The subject of test [6] is Escherichia coli. The test can be described thus: Antimicrobial activity against Escherichia coli isolate 360 expressing beta-lactamase KPC2, CTX-M-15, OXA-9, TEM and PFGE cluster 1 isolated from urine of patient by agar dilution method. The note with it: isolate 360, Urine. The method, boiled down: as §2
For test [7], the system named is Escherichia coli. Briefly: Antimicrobial activity against Escherichia coli isolate 360T expressing beta-lactamase KPC2, OXA-9 and PFGE cluster 1 isolated from urine of patient by agar dilution method. The method, boiled down:
as §1

The test system of test [8] is Escherichia coli. Briefly: Antimicrobial activity against Escherichia coli DH10B by Etest. Conditions: K-12 DH10B.
Test [9] concerns Escherichia coli. Briefly: Antimicrobial activity against Escherichia coli isolate 540 expressing beta-lactamase KPC2, TEM and PFGE cluster 4 isolated from synovial fluid of patient by agar dilution method. The method, boiled down:
as §3

Test [10] relates to Escherichia coli. Briefly: Antimicrobial activity against Escherichia coli isolate 1679T expressing beta-lactamase KPC2, TEM and PFGE cluster 6 isolated from peritoneal fluid of patient by agar dilution method. The method, boiled down: as §1
Test [11] deals with Escherichia coli. The test can be described thus: Antimicrobial activity against Escherichia coli isolate 339 expressing beta-lactamase KPC2, TEM and PFGE cluster 5 isolated from peritoneal fluid of patient by agar dilution method. The method, boiled down: as §3
Test [12] relates to Escherichia coli. The test can be described thus: Antimicrobial activity against Escherichia coli isolate 339T expressing beta-lactamase KPC2 and PFGE cluster 5 isolated from peritoneal fluid of patient by agar dilution method. The essentials:
as §1

Test [13] relates to Escherichia coli. The test can be described thus: Antimicrobial activity against Escherichia coli isolate 157T expressing beta-lactamase KPC2 and PFGE cluster 3 isolated from urine of patient by agar dilution method. The essentials: as §1
For test [14], the system named is Escherichia coli. The test can be described thus: Antimicrobial activity against Escherichia coli isolate 157 expressing beta-lactamase KPC2, CTX-M-15, TEM and PFGE cluster 3 isolated from urine of patient by agar dilution method. Conditions: isolate 157, Urine. The essentials: as §2
Test [15] deals with Escherichia coli. The test can be described thus: Antimicrobial activity against Escherichia coli isolate 329 expressing beta-lactamase KPC2, CTX-M-2, TEM and PFGE cluster 2 isolated from blood of patient by agar dilution method. The essentials:
as §3

The subject of test [16] is Escherichia coli. The test can be described thus: Antimicrobial activity against Escherichia coli isolate 543T expressing beta-lactamase KPC2 and PFGE cluster 4 isolated from synovial fluid of patient by agar dilution method. The method, boiled down:
as §1

The test system of test [17] is Escherichia coli. The test can be described thus: Antimicrobial activity against Escherichia coli isolate 329T expressing beta-lactamase KPC2 and PFGE cluster 2 isolated from blood of patient by agar dilution method. The method, boiled down:
as §1

The test system of test [18] is Escherichia coli. Briefly: Antimicrobial activity against Escherichia coli isolate 544 expressing beta-lactamase KPC2, TEM and PFGE cluster 4 isolated from abscess of patient by agar dilution method. The essentials:
as §3

Test [19] relates to Escherichia coli. Briefly: Antimicrobial activity against Escherichia coli isolate 543T expressing beta-lactamase KPC2 and PFGE cluster 4 isolated from synovial fluid of patient by vitek-2 method.
Test [20] concerns Escherichia coli. The test can be described thus: Antimicrobial activity against Escherichia coli isolate 339T expressing beta-lactamase KPC2 and PFGE cluster 5 isolated from peritoneal fluid of patient by vitek-2 method.
Test [21] concerns Escherichia coli. The test can be described thus: Antimicrobial activity against Escherichia coli isolate 329 expressing beta-lactamase KPC2, CTX-M-2, TEM and PFGE cluster 2 isolated from blood of patient by vitek-2 method.
The test system of test [22] is Escherichia coli. The test can be described thus: Antimicrobial activity against Escherichia coli isolate 543 expressing beta-lactamase KPC2, CTX-M-15, TEM and PFGE cluster 4 isolated from synovial fluid of patient by vitek-2 method.
The test system of test [23] is Escherichia coli. Briefly: Antimicrobial activity against Escherichia coli isolate 540 expressing beta-lactamase KPC2, TEM and PFGE cluster 4 isolated from synovial fluid of patient by vitek-2 method.
Test [24] concerns Escherichia coli. Briefly: Antimicrobial activity against Escherichia coli isolate 329T expressing beta-lactamase KPC2 and PFGE cluster 2 isolated from blood of patient by vitek-2 method.
For test [25], the system named is Escherichia coli. The test can be described thus: Antimicrobial activity against Escherichia coli isolate 544 expressing beta-lactamase KPC2, TEM and PFGE cluster 4 isolated from abscess of patient by vitek-2 method.
For test [26], the system named is Escherichia coli. The test can be described thus: Antimicrobial activity against Escherichia coli isolate 360 expressing beta-lactamase KPC2, CTX-M-15, OXA-9, TEM and PFGE cluster 1 isolated from urine of patient by vitek-2 method.
The test system of test [27] is Escherichia coli. The test can be described thus: Antimicrobial activity against Escherichia coli isolate 339 expressing beta-lactamase KPC2, TEM and PFGE cluster 5 isolated from peritoneal fluid of patient by vitek-2 method.
For test [28], the system named is Escherichia coli. The test can be described thus: Antimicrobial activity against Escherichia coli isolate 157 expressing beta-lactamase KPC2, CTX-M-15, TEM and PFGE cluster 3 isolated from urine of patient by vitek-2 method.
In test [29] the test system is Escherichia coli. Briefly: Antimicrobial activity against Escherichia coli isolate 360T expressing beta-lactamase KPC2, OXA-9 and PFGE cluster 1 isolated from urine of patient by vitek-2 method.
Test [30] has as its system Escherichia coli. The test can be described thus: Antimicrobial activity against Escherichia coli isolate 547 expressing beta-lactamase KPC2, TEM and PFGE cluster 4 isolated from blood of patient by vitek-2 method.
The subject of test [31] is Escherichia coli. Briefly: Antimicrobial activity against Escherichia coli isolate 1679 expressing beta-lactamase KPC2, SHV-12, TEM and PFGE cluster 6 isolated from peritoneal fluid of patient by vitek-2 method.
The test system of test [32] is Escherichia coli. Briefly: Antimicrobial activity against Escherichia coli isolate 386 expressing beta-lactamase KPC2, CTX-M-15, OXA-9, TEM and PFGE cluster 1 isolated from wound of patient by vitek-2 method.
Test [33] has as its system Escherichia coli. The test can be described thus: Antimicrobial activity against Escherichia coli DH10B by vitek-2 method. Conditions: K-12 DH10B. The method, boiled down: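 Plasmid-free recipient E. coli DH10B, used as the host for electroporation transformants, was tested for susceptibility on the automated Vitek-2 system.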
Test [34] has as its system Escherichia coli. Briefly: Antimicrobial activity against Escherichia coli isolate 1679T expressing beta-lactamase KPC2, TEM and PFGE cluster 6 isolated from peritoneal fluid of patient by vitek-2 method.
Test [35] concerns Escherichia coli. The test can be described thus: Antimicrobial activity against Escherichia coli isolate 547T expressing beta-lactamase KPC2 and PFGE cluster 4 isolated from blood of patient by vitek-2 method.
Test [36] deals with Escherichia coli. Briefly: Antimicrobial activity against Escherichia coli isolate 157T expressing beta-lactamase KPC2 and PFGE cluster 3 isolated from urine of patient by vitek-2 method.
The test system of test [37] is Escherichia coli. The test can be described thus: Antimicrobial activity against Escherichia coli isolate 386T expressing beta-lactamase KPC2, OXA-9 and PFGE cluster 1 isolated from wound of patient by vitek-2 method.

The MIC is the lowest concentration found to suppress growth. Low readings indicate inhibition by little substance, high ones a need for much substance. With `C[C@@H](O)[C@H]1C(=O)N2C(C(=O)O)=C(S[C@@H]3CN[C@H](C(=O)N(C)C)C3)[C@H](C)[C@H]12` [MEROPENEM], the MIC against Escherichia coli [1] worked out at 0.5 µg/mL (≈ 1.3 µM); against Escherichia coli [2], 0.25 µg/mL (≈ 0.652 µM); in the test on Escherichia coli [3], 4 µg/mL (≈ 10.4 µM); in the test on Escherichia coli [4], 1 µg/mL (≈ 2.61 µM); against Escherichia coli [5] it was 16 µg/mL (≈ 41.7 µM); against Escherichia coli [6], 4 µg/mL (≈ 10.4 µM). For the same compound, the minimal inhibitory concentration (MIC) against Escherichia coli [7] was determined as 1 µg/mL (≈ 2.61 µM); in the test on Escherichia coli [8], 0.25 µg/mL (≈ 0.652 µM); against Escherichia coli [9], 4 µg/mL (≈ 10.4 µM); against Escherichia coli [10], 0.5 µg/mL (≈ 1.3 µM); in the test with Escherichia coli [11], 2 µg/mL (≈ 5.22 µM); against Escherichia coli [12] it was 1 µg/mL (≈ 2.61 µM). Moreover, the MIC was found to be 1 µg/mL (≈ 2.61 µM) against Escherichia coli [13]; 4 µg/mL (≈ 10.4 µM) in the test with Escherichia coli [14]; 8 µg/mL (≈ 20.9 µM) in the test on Escherichia coli [15]; 0.5 µg/mL (≈ 1.3 µM) against Escherichia coli [16]; 1 µg/mL (≈ 2.61 µM) in the test on Escherichia coli [17]; 4 µg/mL (≈ 10.4 µM) against Escherichia coli [18].

Regarding GENTAMICIN, the MIC is less than 1 µg/mL with Escherichia coli [19]; less than 1 µg/mL in the test with Escherichia coli [20]; greater than 16 µg/mL against Escherichia coli [21]; greater than 16 µg/mL against Escherichia coli [22]; greater than 16 µg/mL in the test on Escherichia coli [23]; less than 1 µg/mL with Escherichia coli [24]. The MIC was greater than 16 µg/mL in the test on Escherichia coli [25]; 2 µg/mL in the test with Escherichia coli [26]; greater than 16 µg/mL against Escherichia coli [27]; less than 1 µg/mL in the test with Escherichia coli [28]; 2 µg/mL in the test with Escherichia coli [29]; greater than 16 µg/mL in the test on Escherichia coli [30]. Further, the MIC is greater than 16 µg/mL against Escherichia coli [31]; 4 µg/mL against Escherichia coli [32]; less than 1 µg/mL against Escherichia coli [33]; less than 1 µg/mL in the test on Escherichia coli [34]; less than 1 µg/mL against Escherichia coli [35]; less than 1 µg/mL against Escherichia coli [36]. Besides, in the test on Escherichia coli [37], inhibition of growth (MIC) required 4 µg/mL.
